Source: PubChem BioAssay
Most compounds without a hit are left out; they make up all but 1.6% or so of the library.
PKA-R2B activ = activators of human PKA-R2B complex; P22694+P31323; PKA-R2B holoenzyme dissociation, Cy5-IP20 fluorescence polarization; R2B truncated from residue 108, S112A mutant; 0% DMSO only, 100% 113 µM cGMP; activation, % at 11.4 µM; 340,000 compounds, 0.079% hits; AID 504700;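 active = activation above a cutoff set at the mean over all compounds plus 3 SD, cut at about 18% in these data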;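 note: higher means more holoenzyme dissociation and a rise in polarization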
PKA-R1A activ = activators of PKA-R1A complex. P00514+P68181. PKA-R1A dissociation, Cy5-IP20 fluorescence polarization; scaled: DMSO 0%, 113 µM cGMP 100%. 340,000 compounds, 0.083% hits. AID 504707. activation, % at 11.4 µM;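 active = percent activation above the mean of all tested compounds plus 3 SD, cut at about 19% in these data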;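 note: higher means more PKAc released from R1A so a rise in polarization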
HNF4A DNA FP = change in binding of human HNF4 alpha to DNA; 360,000 compounds, 0.3% hits; P41235; AID 1224865; activity change, % at 10 µM; HNF4a-FITC DNA binding, fluorescence polarization, 1 h; in the data active = activity change above about 30%, passing the limit was not always enough
Rpn11 inh = inhibitors of human proteasome Rpn11; O00487; human 26S proteasome, Ub4-pepOG fluorescence polarization; 20S core pre-blocked with epoxomicin; calls only at 20 µM; 360,000 compounds, 0.59% hits;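 active = inhibition at 20 µM, scaled to each plate's controls, above about 33%, limit read from the data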
CSN deneddyl inh = CSN deneddylation inhibition; Q92905; Purified CSN, SCF-Nedd8-OG deneddylation, fluorescence polarization; inhibition, % at 12.5 µM; 360,000 compounds, 0.38% hits;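 active = pattern-corrected inhibition above about 35%, with an unprinted fluorescence ratio check between 0.5 and 1.5, limit read from the data, passing the limit was not always enough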;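 note: 0% = enzyme with substrate and 100% = substrate without enzyme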
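Material: purified human Csn5 enzyme expressed in HEK293T cells / Medium: Tris buffer pH 7.5, NaCl, DTT, Tween-20, trehalose, ovalbumin / Compound dosing: 12.5 µM single point / Schedule: 90 min incubation of compound, enzyme and substrate at room temperature / Signal: fluorescence polarization of the substrate / Control set: no-enzyme wells high, enzyme-with-substrate wells low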
TPT1 inhibitor = C. albicans TPT1 enzyme inhibition | inhibition, % at 5 µM | 300,000 compounds, 0.81% hits | recombinant caTPT1, FP RNA substrate dephosphorylation;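 active = inhibition above the mean of all tested compounds plus 3 SD, set per screening campaign, cut at about 24% in these data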;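 note: plate controls were DMSO alone for no effect and ferristatin control at 100 nM for full effect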
Rpn11 confirm = Rpn11 inhibition confirmation, single concentration. shares compounds with Rpn11 inh. purified human 26S proteasome, Ub4-pepOG fluorescence polarization; proteasome pretreated with epoxomicin. inhibition, % at 20 µM. 1,900 compounds, 29% hits
MMP-2 counter = MMP-2 (human) inhibition counter-screen; shares compounds with Rpn11 inh; recombinant MMP-2, FRET peptide cleavage fluorescence; inhibition, % at 20 µM; 1,900 compounds, 4% hits; AID 602330;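 note: human MMP-2 activated beforehand with APMA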
Thrombin FP = blocks bovine thrombin, flagging nonselective RPN11 hits | shares compounds with Rpn11 inh | bovine thrombin cleavage of Ub4-pepOG, fluorescence polarization | inhibition, % at 20 µM | 1,900 compounds, 13% hits;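 active = mean inhibition at least 40% at 20 µM, or signal 3 deviations below plate average, so some actives read negative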;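 note: plate controls were thrombin with DMSO for no effect and buffer wells lacking thrombin for full effect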
Target sequence (P00735 whole entry, looked up): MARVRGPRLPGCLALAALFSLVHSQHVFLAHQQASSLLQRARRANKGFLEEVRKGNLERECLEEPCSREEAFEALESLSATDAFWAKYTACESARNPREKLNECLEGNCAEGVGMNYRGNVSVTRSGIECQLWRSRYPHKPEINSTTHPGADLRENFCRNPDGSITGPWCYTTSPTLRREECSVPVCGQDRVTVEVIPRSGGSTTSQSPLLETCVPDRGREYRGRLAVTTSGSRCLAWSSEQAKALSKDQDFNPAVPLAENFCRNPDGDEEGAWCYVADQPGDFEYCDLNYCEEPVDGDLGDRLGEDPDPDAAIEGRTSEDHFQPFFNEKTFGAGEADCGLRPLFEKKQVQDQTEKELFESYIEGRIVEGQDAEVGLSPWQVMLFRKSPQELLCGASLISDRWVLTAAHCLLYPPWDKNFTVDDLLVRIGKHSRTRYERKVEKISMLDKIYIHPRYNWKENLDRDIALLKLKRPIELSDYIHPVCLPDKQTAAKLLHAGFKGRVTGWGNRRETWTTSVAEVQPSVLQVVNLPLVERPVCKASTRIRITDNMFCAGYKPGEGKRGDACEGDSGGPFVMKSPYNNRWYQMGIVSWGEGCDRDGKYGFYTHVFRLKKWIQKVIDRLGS
* = called active by the depositor; i = inactive; x = no result given; + = active, no number. Cut-off read from the data, not from the text of the source, unless noted: active = inhibition above about 40%; inactive = the rest.

SMILES | PKA-R2B activ | PKA-R1A activ | HNF4A DNA FP | Rpn11 inh | CSN deneddyl inh | TPT1 inhibitor | Rpn11 confirm | MMP-2 counter | Thrombin FP
O=C(N/N=C\c1ccc(OC(=O)c2cccs2)cc1)c1ccc(Cl)cc1 | 8.6 | 0.3 | 8.0 | + | 29.4 | -2.2 | 31.3 | 3.9 | -3.7
Nc1ncnc(Sc2ccc(Cl)cc2)c1[N+](=O)[O-] | 3.9 | 0.2 | 3.8 | + | -4.2 | -0.7 | 0.7 | 28.4 | 8.0
CCc1nnc(NC(=O)CCN2C(=O)/C(=C/c3cc(OC)c(OC)c(OC)c3)SC2=S)s1 | -6.4 | 0.8 | 21.2 | + | 7.3 | 14.8 | 23.2 | -40.6 | 42.4*
COc1cc(/C=C2\SC(=O)N(CCNC(=O)c3sc4cc(F)ccc4c3Cl)C2=O)cc(OC)c1OC | -9.9 | 3.1 | 4.8 | + | 5.5 | -1.6 | -0.9 | -31.1 | -8.2
CCN(CC)c1ccc(/C=N/NC(=O)c2cccc(S(=O)(=O)Nc3ccccc3OC)c2)cc1 | -6.5 | -11.5 | 11.2 | + | 13.7 | 1.5 | 56.6* | -19.3 | 33.1
COc1cc(/C=N/NS(=O)(=O)c2ccc(C)c([N+](=O)[O-])c2)cc([N+](=O)[O-])c1O | 6.6 | -11.8 | -4.3 | i | -0.8 | -6.3 | x | x | x
Cn1nnnc1SCc1ccc(Cl)cc1 | -2.8 | -1.7 | 2.1 | i | 2.5 | -1.2 | x | x | x
COc1ccccc1Cc1c(-c2ccc(Cl)cc2)nc2ccc(Br)cn12 | x | x | 34.1 | + | 14.8 | x | 40.5* | -0.5 | 50.8*
O=C(COC(=O)c1ccc(O)cc1O)Nc1ncc(Cl)cc1Cl | 6.0 | -4.0 | -7.3 | i | -3.1 | -1.6 | x | x | x
CC(C)(C)Cc1c(-c2cccc(Cl)c2)nc2ccc(Cl)cn12 | x | x | 23.9 | + | 5.7 | x | -6.0 | 52.1* | 2.5
O=C(N/N=C/c1ccc2c(c1)OCO2)c1sc2cc(Cl)ccc2c1Cl | -6.3 | -4.4 | 4.5 | + | -0.3 | 0.8 | 2.7 | -31.0 | -1.2
COCCN1Cc2cccc(C(=O)NCc3cccs3)c2C1=O | 2.1 | -4.8 | -4.7 | i | -1.9 | -1.9 | x | x | x
CC(=O)Oc1ccc(CCC(C)OC(C)=O)cc1 (stereo unspecified) | -9.6 | -5.4 | 0.5 | + | 4.5 | -2.0 | -14.4 | -0.4 | -11.7
COc1ccccc1Cc1c(-c2ccccc2)nc2ccc(Br)cn12 | x | x | 17.3 | x | 3.7 | x | x | x | x
C#C[C@]1(O)CC[C@H]2[C@@H]3[C@H](C)CC4=C(CCC(=O)C4)[C@H]3CC[C@@]21C | x | x | x | x | x | 2.1 | x | x | x
CCN(CC)CC(=O)n1c2c(c3ccccc31)CCCC2 | 9.0 | 2.3 | -0.2 | i | 1.0 | 3.2 | x | x | x
COc1cccc(/C=C2\Oc3cc(OCC(=O)N4CCCC4)ccc3C2=O)c1OC | -4.4 | -5.3 | -3.1 | i | -7.7 | -1.4 | x | x | x
Cc1cc(C)c2cc3c(N)c(C(=O)Nc4c(C)[nH]c(=O)[nH]c4=O)sc3nc2c1 | 1.5 | -3.7 | 4.6 | + | 0.0 | 47.8* | 121.7* | -29.1 | 13.5
O=C(CN1C(=O)c2ccccc2C1=O)OCCOCCN=C1NS(=O)(=O)c2ccccc21 | -0.8 | 4.6 | -3.3 | i | -7.5 | -1.1 | x | x | x
Cc1ccc(S(=O)(=O)N(C)C[C@@H]2OCCCC[C@H](C)Oc3ccc(NC(=O)Nc4ccc(F)cc4)cc3C(=O)N([C@H](C)CO)C[C@H]2C)cc1 | -5.9 | -10.3 | -3.8 | i | 1.2 | x | x | x | x
O=C(NCCCN1CCCCCC1)c1cc2c(=O)oc3ccccc3c2s1 | -3.2 | 4.6 | 18.3 | + | 10.6 | 1.3 | 0.9 | 16.4 | -6.0
CCOc1ccc(OCC(=O)N(C)c2c(N)n(Cc3ccccc3)c(=O)[nH]c2=O)cc1 | -6.9 | -7.2 | 2.4 | i | 5.4 | -1.6 | x | x | x
O=S(=O)(Nc1ccc(N2CCCCC2)cc1)c1cccs1 | 1.1 | -5.3 | -0.9 | i | 0.2 | 0.5 | x | x | x
CCN(CC)S(=O)(=O)c1ccc(N(C)Cc2cccnc2)nc1 | -8.7 | 7.0 | -2.4 | i | 2.5 | -4.8 | x | x | x
CCCn1c2c(c(O)c(C(=O)NCc3ccccc3)c1=O)CCCC2 | -9.5 | 0.7 | -0.3 | i | 3.7 | -0.9 | x | x | x
SMILES | PKA-R2B activ | PKA-R1A activ | HNF4A DNA FP | Rpn11 inh | CSN deneddyl inh | TPT1 inhibitor | Rpn11 confirm | MMP-2 counter | Thrombin FP
Clc1cccc(-c2nc3ccc(Cl)cn3c2Cc2ccccc2)c1 | x | x | 15.2 | i | 8.5 | x | x | x | x
C/C(C/C(C)=C1/SC(=S)NC1=O)=C1\SC(=S)NC1=O | -19.3 | -1.5 | -15.2 | + | 34.6 | x | 41.2* | 16.2 | -61.5
CCc1ccc(/C=C2/SC(=S)N(CCC(=O)Nc3ccc(C(=O)O)cc3)C2=O)cc1 | 12.4 | 9.9 | 22.8 | + | 9.0 | 3.4 | 42.9* | 3.5 | 32.7
CCOC(=O)C1=C(c2ccccc2)N=c2sc(=Cc3cc(OC)c(OC)c(OC)c3)c(=O)n2C1c1cccs1 (stereo unspecified) | x | x | -0.3 | i | 1.9 | x | x | x | x
CC(=O)NN1C(=O)/C(=C\c2ccc(Br)o2)SC1=S | 2.7 | 4.0 | 95.1 | + | 33.3 | 5.1 | 12.1 | -19.7 | 17.9
Cc1ccc(C(=O)Nc2ccc(C(=O)N/N=C/c3cccnc3)cc2)cc1 | 9.7 | 1.6 | -4.2 | + | 8.3 | 3.0 | 48.9* | i | -36.2
CC1CN(S(=O)(=O)c2cccc(C(=O)OC/C(O)=C(\C#N)c3nc4ccccc4[nH]3)c2)CC(C)O1 (stereo unspecified) | 12.2 | 2.6 | 12.8 | + | -3.5 | 7.0 | 6.9 | -9.6 | 4.0
COc1ccc(-c2nc3nc(N)nn3cc2C)cc1F | 1.0 | 5.0 | -2.9 | i | 4.7 | 1.9 | x | x | x
CCOc1ccc(C(=O)COC(=O)Cn2cnc3c2c(=O)n(C)c(=O)n3C)cc1 | 1.4 | -10.7 | 1.3 | i | 4.3 | x | x | x | x
CCN(CC)c1ccc(N)cc1 | -2.6 | 5.4 | 46.8* | + | 15.3 | x | 41.6* | -8.0 | 26.2
CCOC(=O)c1sc2nc(C)nc(SCC(=O)N(C)C3CCS(=O)(=O)C3)c2c1C (stereo unspecified) | 4.7 | 2.1 | 5.7 | i | 9.6 | 7.5 | x | x | x
CCOc1ccc2c(ccc(/C=C/c3cc(C)c4cccnc4c3O)[n+]2C)c1 | 4.1 | 10.9 | 6.0 | + | 101.8 | x | 102.2* | 75.5* | 39.7
CCN(CC)c1ccc(/C=C2\C(=O)N(c3nnc(C)c(=O)[nH]3)N=C2C)cc1 | -5.7 | -9.3 | -5.3 | + | 9.9 | 42.7* | 48.5* | -28.9 | 29.1
COc1ccc(S(=O)(=O)NCC2CCC(C(=O)NCCC(C)C)CC2)cc1 (stereo unspecified) | 2.3 | 4.4 | -1.9 | i | -2.3 | -1.3 | x | x | x
CCCCCCc1cc2cc(C(=O)Nc3ccccc3OC)c(=O)oc2cc1O | -2.1 | -2.1 | 1.2 | i | -0.4 | -1.8 | x | x | x
